Measured values: ChEMBL document CHEMBL4261536, “Encapsulation of nor-β-lapachone into poly(d,l)-lactide-co-glycolide (PLGA) microcapsules: full characterization, computational details and cytotoxic activity against human cancer cell lines” (Medchemcomm, 2017)
Converted amounts (≈) assume the structure as drawn. The source made the active and inactive calls. No cut-off for these calls is given here.

Key:
DU-145 [1] = assay: Cytotoxicity against human DU145 cells assessed as decrease in cell viability after 72 hrs by MTT assay; assay type: functional, cell-based; details: DU-145, 72 h
Procedure, shortened: (§1)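 Cells grown in RPMI 1640 with 10% FBS and penicillin/streptomycin at 37°C, 5% CO2. Seeded at 0.1×10⁶ cells/well (HCT-116: 0.7×10⁵). After 24 h, drug in DMSO added at […]; controls got DMSO. Exposure 72 h, with prostate lines read at 24, 72 and 96 h. Then MTT (0.5 mg/mL) for 3 h, formazan dissolved in DMSO, A595 expressed as % of control. IC50 by nonlinear regression from three independent experiments in triplicate.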

PC-3M [2] = assay: Cytotoxicity against human PC3M cells assessed as decrease in cell viability after 72 hrs by MTT assay; assay type: functional, cell-based; procedure, shortened: as §1
OVCAR-8 [3] = assay: Cytotoxicity against human OVCAR8 cells assessed as decrease in cell viability after 72 hrs by MTT assay; assay type: functional, cell-based; details: OVCAR-8, 72 h; procedure, shortened: as §1
PC-3M [4] = assay: Induction of morphological changes in human PC3M cells at 11.2 uM after 24 to 72 hrs by hematoxylin/eosin staining-based light microscopic method; assay type: functional, cell-based
Procedure, shortened: (§2)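 PC3M cells exposed to free or PLGA-encapsulated drug, then stained with hematoxylin/eosin and examined by light microscopy (400×) after 24, 48 and 72 h.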

PBMC [5] = assay: Cytotoxicity against human PBMC assessed as decrease in cell viability using compound loaded PLGA microcapsule after 72 hrs by Alamar blue assay; assay type: cell-based
Procedure, shortened: (§3)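 PBMC isolated from healthy volunteers' blood on Ficoll. Kept in RPMI 1640 with 20% FBS; proliferation induced with 3% phytohemagglutinin. Plated at 2×10⁴ cells/well; after 24 h, test material in PBS pH 7.4 added at […], controls got PBS. Treated 72 h, with Alamar Blue added for the final 24 h. Absorbance at 570 and 600 nm as % of control. IC50 by nonlinear regression from three independent experiments in triplicate.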

PC-3 [6] = assay: Cytotoxicity against human PC3 cells assessed as decrease in cell viability after 24 hrs by MTT assay; assay type: functional, cell-based; procedure, shortened: as §1
SF-295 [7] = assay: Cytotoxicity against human SF295 cells assessed as decrease in cell viability after 72 hrs by MTT assay; assay type: functional, cell-based; details: SF-295, 72 h; procedure, shortened: as §1
PC-3M [8] = assay: Induction of morphological changes in human PC3M cells at 5.4 uM using compound loaded PLGA microcapsule after 24 to 72 hrs by hematoxylin/eosin staining-based light microscopic method; assay type: functional, cell-based; procedure, shortened: as §2
DU-145 [9] = assay: Cytotoxicity against human DU145 cells assessed as decrease in cell viability after 24 hrs by MTT assay; assay type: functional, cell-based; procedure, shortened: as §1
DU-145 [10] = assay: Cytotoxicity against human DU145 cells assessed as decrease in cell viability using compound loaded PLGA microcapsule after 72 hrs by MTT assay; assay type: functional, cell-based; details: DU-145, 72 h
Procedure, shortened: (§4)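 Drug-loaded PLGA microparticles suspended in PBS pH 7.4 and added at […], 24 h after seeding at 0.1×10⁶ cells/well (HCT-116: 0.7×10⁵). Medium RPMI 1640 with 10% FBS, 37°C, 5% CO2. Incubated 72 h, with DU145, PC3 and PC3M read at 24, 72 and 96 h. MTT 0.5 mg/mL for 3 h, formazan in DMSO, A595 as % of control. IC50 by nonlinear regression, three independent experiments in triplicate.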

PC-3M [11] = assay: Cytotoxicity against human PC3M cells assessed as decrease in cell viability using compound loaded PLGA microcapsule after 96 hrs by MTT assay; assay type: functional, cell-based; procedure, shortened: as §4
DU-145 [12] = assay: Cytotoxicity against human DU145 cells assessed as decrease in cell viability using compound loaded PLGA microcapsule after 24 hrs by MTT assay; assay type: functional, cell-based; procedure, shortened: as §4
PC-3M [13] = assay: Cytotoxicity against human PC3M cells assessed as decrease in cell viability after 24 hrs by MTT assay; assay type: functional, cell-based; procedure, shortened: as §1
PC-3M [14] = assay: Cytotoxicity against human PC3M cells assessed as decrease in cell viability using compound loaded PLGA microcapsule after 24 hrs by MTT assay; assay type: functional, cell-based; procedure, shortened: as §4
DU-145 [15] = assay: Cytotoxicity against human DU145 cells assessed as decrease in cell viability after 96 hrs by MTT assay; assay type: functional, cell-based; procedure, shortened: as §1
HCT-116 [16] = assay: Cytotoxicity against human HCT116 cells assessed as decrease in cell viability using compound loaded PLGA microcapsule after 72 hrs by MTT assay; assay type: functional, cell-based; details: HCT-116, 72 h; procedure, shortened: as §4
PC-3M [17] = assay: Cytotoxicity against human PC3M cells assessed as decrease in cell viability after 96 hrs by MTT assay; assay type: functional, cell-based; procedure, shortened: as §1
PC-3 [18] = assay: Cytotoxicity against human PC3 cells assessed as decrease in cell viability after 72 hrs by MTT assay; assay type: functional, cell-based; details: PC-3, 72 h; procedure, shortened: as §1
SF-295 [19] = assay: Cytotoxicity against human SF295 cells assessed as decrease in cell viability using compound loaded PLGA microcapsule after 72 hrs by MTT assay; assay type: functional, cell-based; details: SF-295, 72 h; procedure, shortened: as §4
OVCAR-8 [20] = assay: Cytotoxicity against human OVCAR8 cells assessed as decrease in cell viability using compound loaded PLGA microcapsule after 72 hrs by MTT assay; assay type: functional, cell-based; details: OVCAR-8, 72 h; procedure, shortened: as §4
PC-3 [21] = assay: Cytotoxicity against human PC3 cells assessed as decrease in cell viability using compound loaded PLGA microcapsule after 24 hrs by MTT assay; assay type: functional, cell-based; procedure, shortened: as §4
HCT-116 [22] = assay: Cytotoxicity against human HCT116 cells assessed as decrease in cell viability after 72 hrs by MTT assay; assay type: functional, cell-based; details: HCT-116, 72 h
Procedure, shortened: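 After 24 h, drug in DMSO added at […]; controls got DMSO. Exposure 72 h, with prostate lines read at 24, 72 and 96 h. Then MTT (0.5 mg/mL) for 3 h, formazan dissolved in DMSO, A595 expressed as % of control. IC50 by nonlinear regression from three independent experiments in triplicate.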

PC-3 [23] = assay: Cytotoxicity against human PC3 cells assessed as decrease in cell viability using compound loaded PLGA microcapsule after 96 hrs by MTT assay; assay type: functional, cell-based; procedure, shortened: as §4
PC-3 [24] = assay: Cytotoxicity against human PC3 cells assessed as decrease in cell viability after 96 hrs by MTT assay; assay type: functional, cell-based; procedure, shortened: as §1
PC-3M [25] = assay: Cytotoxicity against human PC3M cells assessed as decrease in cell viability using compound loaded PLGA microcapsule after 72 hrs by MTT assay; assay type: functional, cell-based; procedure, shortened: as §4
PBMC [26] = assay: Cytotoxicity against human PBMC assessed as decrease in cell viability after 72 hrs by Alamar blue assay; assay type: cell-based; procedure, shortened: as §3
DU-145 [27] = assay: Cytotoxicity against human DU145 cells assessed as decrease in cell viability using compound loaded PLGA microcapsule after 96 hrs by MTT assay; assay type: functional, cell-based; procedure, shortened: as §4
PC-3 [28] = assay: Cytotoxicity against human PC3 cells assessed as decrease in cell viability using compound loaded PLGA microcapsule after 72 hrs by MTT assay; assay type: functional, cell-based; details: PC-3, 72 h; procedure, shortened: as §4

Molecule `COc1cccc2c1C(=O)c1c(O)c3c(c(O)c1C2=O)C[C@@](O)(C(=O)CO)C[C@@H]3O[C@H]1C[C@H](N)[C@H](O)[C@H](C)O1` [DOXORUBICIN] has an IC50 (DU-145 [1]) of 0.153 µM, an IC50 (PC-3M [2]) of 0.368 µM and an IC50 (OVCAR-8 [3]) of 0.62 µM.

In the case of `CC1(C)CC2=C(O1)c1ccccc1C(=O)C2=O` [NOR-BETA-LAPACHONE], the Activity (PC-3M [4]) is reported as “Active”, the IC50 (DU-145 [1]) is reported as 1.39 µM and the IC50 (PBMC [5]) is reported as 10 µM. For the same molecule, the IC50 (PC-3M [2]) was 8.97 µM, the Activity (PC-3 [6]) was “Active” and the IC50 (SF-295 [7]) was 1.45 µM. For the same molecule, the Activity (PC-3M [8]) was “Active”, the Activity (DU-145 [9]) was “Active” and the IC50 (DU-145 [10]) was 2.38 µM. The IC50 (PC-3M [11]) was 1.4 µg/mL (≈ 6.14 µM), the Activity (DU-145 [12]) was “Active” and the IC50 (PC-3M [13]) was 1.89 µg/mL (≈ 8.27 µM). The IC50 (PC-3M [14]) was 2.44 µg/mL (≈ 10.7 µM), the Activity (DU-145 [15]) was “Active” and the IC50 (HCT-116 [16]) was 7.48 µM. The IC50 (PC-3M [17]) was 1.79 µg/mL (≈ 7.83 µM), the IC50 (PC-3 [18]) was 1.45 µM and the IC50 (SF-295 [19]) was 7.4 µM. The IC50 (OVCAR-8 [20]) was 13.7 µM, the IC50 (OVCAR-8 [3]) was 2.58 µM and the Activity (PC-3 [21]) was “Active”. The IC50 (HCT-116 [22]) was 1.57 µM, the Activity (PC-3 [23]) was “Active” and the Activity (PC-3 [24]) was “Active”. The IC50 (PC-3M [25]) was 4.59 µM, the IC50 (PBMC [26]) was 10 µM and the Activity (DU-145 [27]) was “Active”. It also gave an IC50 (PC-3 [28]) of 1.85 µM.
